The target of assay [1] is T1, Adrenergic receptor alpha-1 (Rattus norvegicus, UniProt P15823+P23944+P43140).
T1 sequence (P15823 whole entry): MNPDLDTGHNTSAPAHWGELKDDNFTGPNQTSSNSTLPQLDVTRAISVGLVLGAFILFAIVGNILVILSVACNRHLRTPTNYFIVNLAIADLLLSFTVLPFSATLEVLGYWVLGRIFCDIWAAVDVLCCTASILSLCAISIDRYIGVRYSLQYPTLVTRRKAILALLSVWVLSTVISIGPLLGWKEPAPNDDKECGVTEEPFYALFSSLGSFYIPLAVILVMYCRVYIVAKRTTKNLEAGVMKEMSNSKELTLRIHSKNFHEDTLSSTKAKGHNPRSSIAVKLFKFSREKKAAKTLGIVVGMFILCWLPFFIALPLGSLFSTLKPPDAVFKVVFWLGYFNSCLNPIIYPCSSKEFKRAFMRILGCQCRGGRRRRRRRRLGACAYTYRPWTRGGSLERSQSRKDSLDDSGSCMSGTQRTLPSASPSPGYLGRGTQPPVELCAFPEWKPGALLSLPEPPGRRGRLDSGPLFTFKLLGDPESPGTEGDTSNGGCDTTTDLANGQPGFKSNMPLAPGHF
T1 sequence (P23944 whole entry): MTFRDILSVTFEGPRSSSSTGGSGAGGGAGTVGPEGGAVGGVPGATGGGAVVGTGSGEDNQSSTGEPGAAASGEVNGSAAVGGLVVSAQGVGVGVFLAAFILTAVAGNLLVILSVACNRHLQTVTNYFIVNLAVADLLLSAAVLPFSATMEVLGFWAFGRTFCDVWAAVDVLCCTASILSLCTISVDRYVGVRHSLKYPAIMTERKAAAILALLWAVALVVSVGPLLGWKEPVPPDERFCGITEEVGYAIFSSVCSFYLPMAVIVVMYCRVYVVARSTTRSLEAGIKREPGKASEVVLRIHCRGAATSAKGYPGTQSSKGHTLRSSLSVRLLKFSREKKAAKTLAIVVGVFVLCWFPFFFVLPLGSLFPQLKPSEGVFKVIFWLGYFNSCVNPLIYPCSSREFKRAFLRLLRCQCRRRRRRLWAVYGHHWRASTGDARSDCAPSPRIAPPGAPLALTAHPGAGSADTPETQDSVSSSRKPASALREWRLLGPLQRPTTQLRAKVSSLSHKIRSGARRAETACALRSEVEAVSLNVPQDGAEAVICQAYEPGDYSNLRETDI
T1 sequence (P43140 whole entry): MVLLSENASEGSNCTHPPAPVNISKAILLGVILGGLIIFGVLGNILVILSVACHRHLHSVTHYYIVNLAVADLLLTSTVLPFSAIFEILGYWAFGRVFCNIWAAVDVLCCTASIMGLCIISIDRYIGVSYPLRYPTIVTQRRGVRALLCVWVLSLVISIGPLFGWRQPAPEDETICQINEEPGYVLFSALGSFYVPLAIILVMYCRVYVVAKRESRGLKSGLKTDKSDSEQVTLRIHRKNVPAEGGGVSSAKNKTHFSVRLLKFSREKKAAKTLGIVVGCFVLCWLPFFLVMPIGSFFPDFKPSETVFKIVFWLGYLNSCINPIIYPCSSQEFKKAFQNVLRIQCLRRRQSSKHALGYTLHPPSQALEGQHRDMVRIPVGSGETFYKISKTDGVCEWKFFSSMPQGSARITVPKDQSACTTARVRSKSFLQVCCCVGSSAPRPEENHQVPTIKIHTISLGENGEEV
In words: In vitro binding affinity measured on alpha-1 adrenergic receptor using [3H]prazosin as radioligand. The format is protein assay.

The target of assay [2] is T2, 5-hydroxytryptamine receptor 1A (Rattus norvegicus, UniProt P19327).
T2 sequence (P19327 whole entry): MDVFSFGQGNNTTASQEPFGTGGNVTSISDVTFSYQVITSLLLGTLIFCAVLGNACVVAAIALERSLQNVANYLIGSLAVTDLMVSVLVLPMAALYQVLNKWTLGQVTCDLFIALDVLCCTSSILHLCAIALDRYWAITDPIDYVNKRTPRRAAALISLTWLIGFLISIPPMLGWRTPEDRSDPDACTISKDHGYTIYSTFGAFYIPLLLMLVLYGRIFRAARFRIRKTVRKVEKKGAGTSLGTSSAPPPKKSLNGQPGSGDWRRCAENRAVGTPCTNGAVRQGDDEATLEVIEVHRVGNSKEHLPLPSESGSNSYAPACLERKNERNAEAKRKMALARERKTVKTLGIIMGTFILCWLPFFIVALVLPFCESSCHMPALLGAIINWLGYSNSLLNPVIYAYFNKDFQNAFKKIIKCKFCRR
In words: In vitro binding affinity measured on serotonin 5-hydroxytryptamine 1A receptor using [3H]8-OH-DPAT as radioligand.

The target of assay [3] is Serotonin 2 (5-HT2) receptor (Rattus norvegicus, UniProt P30994+P08909+P14842). The experiment in a line: In vitro binding affinity measured on serotonin 5-hydroxytryptamine 2 receptor using [3H]ketanserin as radioligand. The format is protein assay.
In a further assay the target is D(2) dopamine receptor (Rattus norvegicus, UniProt P61169). The experiment in a line: In vitro binding affinity measured on dopamine receptor D2 using [3H]spiroperidol as radioligand. The gist of the method: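 IC50 came from 7–9 drug concentrations in triplicate, over 2–4 independent experiments, analysed with EBDA. Specific binding exceeded 75% of total.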
The nature of assay [4]: Selectivity ratio of IC50 value against D-2 receptor to that of 5-HT1A receptor. The gist of the method:
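Ratio of the D-2 IC50 to the 5-HT1A IC50. […] Each IC50 came from 7–9 concentrations in triplicate over 2–4 experiments (EBDA).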

The species named for another assay is Cavia porcellus. The experiment in a line: Selectivity as the ratio of IC50 value against sigma receptor to that of 5-HT1A receptor. The gist of the method:
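Ratio of the σ IC50 to the 5-HT1A IC50. For σ, a P2 membrane fraction was prepared from whole male guinea pig brain without cerebellum in 50 mM Tris-HCl pH 7.4. [3H]DTG was 0.90 nM final, incubated 90 min at 25 °C, then filtered and counted. IC50 values came from 7–9 concentrations in triplicate (EBDA).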

The target in assay [5] is Serotonin 1a (5-HT1a) receptor/Adrenergic receptor alpha-1 (Rattus norvegicus) (UniProt P15823+P23944+P43140+P19327). The experiment in a line: Selectivity ratio of IC50 value against alpha-1 receptor to that of 5-HT1A receptor. In kind it is protein assay. The gist of the method: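 Ratio of the α1 IC50 to the 5-HT1A IC50 ([3H]-8-OH-DPAT, rat cortex). For α1, male Sprague-Dawley rat cortex membranes were prepared in 50 mM Tris-HCl pH 7.7 with 10 μM pargyline and 0.1% ascorbate.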

23 compounds from ChEMBL document CHEMBL1128270 (J Med Chem, 1995) can be followed below.

Structures are written as SMILES.

What is called IC50 is the concentration that inhibits the measured activity by half. High values mean weaker potency in that assay, low ones greater potency in that assay.

D(2) dopamine receptor, sequence (P61169 whole entry): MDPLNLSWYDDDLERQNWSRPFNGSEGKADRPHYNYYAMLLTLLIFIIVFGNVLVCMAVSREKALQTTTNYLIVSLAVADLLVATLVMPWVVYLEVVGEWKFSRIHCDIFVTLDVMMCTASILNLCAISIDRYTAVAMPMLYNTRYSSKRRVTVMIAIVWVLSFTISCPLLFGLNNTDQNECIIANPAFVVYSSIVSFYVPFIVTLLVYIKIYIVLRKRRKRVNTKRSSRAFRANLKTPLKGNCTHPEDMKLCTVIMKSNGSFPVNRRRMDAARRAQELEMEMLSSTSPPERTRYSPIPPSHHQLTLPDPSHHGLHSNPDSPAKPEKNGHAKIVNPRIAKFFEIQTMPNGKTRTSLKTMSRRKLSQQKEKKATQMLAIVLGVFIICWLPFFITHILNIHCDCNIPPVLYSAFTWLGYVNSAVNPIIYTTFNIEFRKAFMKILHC

As to `COc1ccc2c(c1)C(CCCCN1CCN(c3ccccc3OC)CC1)=CCC2`, the concentration for half-maximal inhibition (IC50) in assay [1] came out at 15.3 nM; in assay [2], 1.53 nM; in assay [3] it was 209 nM; at D(2) dopamine receptor, 10.6 nM.
Taken in the same sequence, the figures for `COc1cccc2c1CCCC2CCCN1CCN(c2ccccn2)CC1` (stereo not drawn) were 31.4 nM, 0.58 nM, 331 nM and 177 nM.
As to `COc1ccccc1N1CCN(CCCC2CCCc3c(OC)cccc32)CC1` (stereo not drawn), the 50% inhibitory concentration (IC50) turned out to be 1.94 nM in assay [1], 0.32 nM in assay [2] and 358 nM in assay [3].
Turning to `COc1ccccc1N1CCN(CC/C=C2\CCCc3ccccc32)CC1`, the Selectivity in assay [4] came to 6.9; in the assay listed under Cavia porcellus it was 30; in assay [5], 2. In addition, the IC50 is 3.6 nM in assay [1], 1.84 nM in assay [2], 147 nM in assay [3] and 12.7 nM at D(2) dopamine receptor.
`COc1ccccc1N1CCN(CCCCC2CCCc3c(OC)cccc32)CC1` (stereo not drawn): the figures for the Selectivity in assay [4] and in assay [5] were 8.9 and 45, respectively. Besides, the concentration for half-maximal inhibition (IC50) in assay [1] worked out at 78.3 nM; in assay [2] it was 1.73 nM; at D(2) dopamine receptor, 15.4 nM.
Taken in the same sequence, the figures for `COc1ccccc1N1CCN(CCCCC2=CCCc3c(OC)cccc32)CC1` were 455, 7.4, 96.2 nM, 13 nM and 5920 nM.
As to `COc1ccccc1N1CCN(CCCC2CCCc3ccccc32)CC1` (stereo not drawn), the Selectivity in assay [4] came out at 63; in assay [5], 0.36. Moreover, the IC50 in assay [1] was determined as 0.14 nM; in assay [2], 0.39 nM; in assay [3] it was 155 nM; at D(2) dopamine receptor, 24.7 nM.
Turning to `COc1ccc2c(c1)C(CCCCN1CCN(c3ccccc3OC)CC1)CCC2` (stereo not drawn), the IC50 in assay [1] came out at 78.5 nM; in assay [2], 8.83 nM; in assay [3], 329 nM; at D(2) dopamine receptor it was 50.9 nM.
For `COc1ccc2c(c1)C(SCCN1CCN(c3ccccc3OC)CC1)CCC2` (stereo not drawn), the Selectivity in assay [4] amounted to 8.5; in the assay filed under Cavia porcellus, 20; in assay [5], 20. For the same compound, the IC50 in assay [1] was determined as 116 nM; in assay [2], 5.94 nM; in assay [3], 111 nM; at D(2) dopamine receptor, 50.2 nM.
Take `COc1cccc2c1CCC/C2=C\CCN1CCN(c2ccccn2)CC1`: the IC50 came out at 72.2 nM in assay [1], 0.35 nM in assay [2], 417 nM in assay [3] and 150 nM on D(2) dopamine receptor.
Consider `COc1cccc2c1CCC=C2CCCN1CCN(c2ccccn2)CC1`, for which the half-inhibitory concentration (IC50) in assay [1] was found to be 123 nM; in assay [2] it was 1.4 nM; in assay [3] it was 205 nM; on D(2) dopamine receptor, 119 nM.
Regarding `COc1ccc2c(c1)C(CCCN1CCN(c3ccccc3OC)CC1)CCC2` (stereo not drawn), the IC50 in assay [1] is 43.2 nM; in assay [2] it was 1.5 nM; in assay [3] it was 220 nM; at D(2) dopamine receptor, 51.5 nM.
For `COc1ccc2c(c1)C(CCCN1CCN(c3ccccc3OC)CC1)=CCC2`, the figures for the Selectivity (in assay [4]; in the assay filed under Cavia porcellus; in assay [5]) were 45, 114 and 12, respectively. The half-inhibitory concentration (IC50) in assay [1] was 24.5 nM; in assay [2], 2 nM; in assay [3], 391 nM; at D(2) dopamine receptor it was 90.6 nM.
For the compound `COc1ccccc1N1CCN(CCCC2CCCc3ccsc32)CC1` (stereo not drawn), the IC50 in assay [1] came out at 1.26 nM; in assay [2], 1.13 nM; in assay [3] it was 147 nM; on D(2) dopamine receptor, 24.1 nM.
Turning to `COc1cccc2c1CCC=C2CCCN1CCN(c2ccccc2)CC1`, the IC50 in assay [1] came out at 49 nM; in assay [3], 204 nM; on D(2) dopamine receptor, 303 nM.
With `COc1cccc2c1CCCC2CCCN1CCN(c2ccccc2)CC1` (stereo not drawn), the IC50 was 78.8 nM in assay [1], 0.36 nM in assay [2], 170 nM in assay [3] and 96.7 nM at D(2) dopamine receptor.
Consider `COc1ccc2c(c1)C(CCCN1CCN(c3cccc(C(F)(F)F)c3)CC1)=CCC2`, for which the figures for the Selectivity in assay [4] and in assay [5] were 9.4 and 22, respectively. Further, the IC50 was 3070 nM in assay [1], 138 nM in assay [2], 1170 nM in assay [3] and 1290 nM at D(2) dopamine receptor.
On to `COc1ccc2c(c1)C(CCCN1CCN(c3ccccc3)CC1)CCC2` (stereo not drawn), for which the Selectivity in assay [4] was determined as 3; in assay [5], 20. Further, the IC50 in assay [1] turned out to be 184 nM; in assay [2], 9.24 nM; at D(2) dopamine receptor, 28 nM.
Turning to `COc1ccccc1N1CCN(CC/C=C2\CCCc3c(OC)cccc32)CC1`, the results for the Selectivity (in assay [4]; in the assay listed under Cavia porcellus; in assay [5]) were 22, 100 and 12, respectively. The IC50 in assay [1] stood at 6 nM; in assay [2], 0.52 nM; in assay [3] it was 667 nM; on D(2) dopamine receptor, 11.3 nM.
As to `COc1ccccc1N1CCN(CCSC2CCCc3c(OC)cccc32)CC1` (stereo not drawn), the Selectivity is 7.3 in assay [4] and 111 in assay [5]. Moreover, the values for the IC50 (in assay [1]; in assay [2]; at D(2) dopamine receptor) were 120 nM, 1.08 nM and 7.83 nM, respectively.
With `COc1cccc2c1CCCC2CCCN1CCN(c2cccc(C(F)(F)F)c2)CC1` (stereo not drawn), the Selectivity in assay [4] is 3.2; in assay [5], 49. The IC50 in assay [1] came to 7170 nM; in assay [2] it was 146 nM; at D(2) dopamine receptor, 472 nM.
Consider `COc1cccc2c1CCC=C2CCCN1CCN(c2cccc(C(F)(F)F)c2)CC1`, for which the Selectivity in assay [4] stood at 12; in assay [5], 5. Besides, the half-inhibitory concentration (IC50) in assay [1] was 278 nM; in assay [2], 55.9 nM; in assay [3], 2370 nM; at D(2) dopamine receptor it was 644 nM.
On to `COc1ccc2c(c1)C(CCCN1CCN(c3ccccc3)CC1)=CCC2`, for which the half-inhibitory concentration (IC50) is 157 nM in assay [1], 147 nM in assay [2], 119 nM in assay [3] and 777 nM on D(2) dopamine receptor.
